In ChEMBL document CHEMBL1141369, “Salinosporamides D-J from the marine actinomycete Salinispora tropica, bromosalinosporamide, and thioester derivatives are potent inhibitors of the 20S proteasome” (J Nat Prod, 2007):

Columns and labels:
[1] = Inhibition of CT-L activity of rabbit muscle 20S proteasome; assay type: tissue-based, Oryctolagus cuniculus, Muscle tissue
Method in brief: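 Serially diluted compound added in duplicate and preincubated 5 min at 37 °C. Reaction started with Suc-LLVY-AMC at 20 µM final, fluorescence read at ex 390/em 460 nm. IC50 from sigmoidal variable-slope fit, mean ± SD of at least three independent experiments.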

RPMI-8226 = experiment: Cytotoxicity against human RPMI 8226 cells; assay type: cell-based
Method in brief: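 Seeded at 2 × 10^4 cells/well, then serially diluted compound added in triplicate for 48 h. Growth read by resazurin reduction (fluorescence). IC50 = concentration giving 50% of maximal observed growth inhibition, from sigmoidal dose-response fit.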

Row | Compound | IC50 [1] [nM] | IC50 (RPMI-8226) [nM]
1 | COC(=O)[C@@H](CSC(=O)[C@]1([C@@H](O)[C@@H]2C=CCCC2)NC(=O)[C@H](CCCl)[C@]1(C)O)NC(C)=O | 4 | 9.7
2 | C[C@@]12OC(=O)[C@]1(CC1C=CCCC1)NC(=O)[C@@H]2CCCl (stereo not given in full) [SALINOSPORAMIDE J] | 52 | 250
3 | COC(=O)CCSC(=O)[C@]1([C@@H](O)[C@@H]2C=CCCC2)NC(=O)[C@@H]2CCO[C@@]21C | 230 | 7500
4 | CC[C@H]1C(=O)N[C@](C(=O)SCCC(=O)OC)([C@@H](O)[C@@H]2C=CCCC2)[C@@]1(C)O | 50 | 8000
5 | COC(=O)CCSC(=O)[C@]1([C@@H](O)[C@@H]2C=CCCC2)NC(=O)[C@H](CCCl)[C@]1(C)O | 9.3 | 11
